Activity calls are given as the source filed them. The calls are words filed in the database; no cut-off is given here.
Assays:
MDA-MB-231 = assay: Cytotoxicity against human MDA-MB-231 cells after 48 hrs by MTT assay; type: functional, cell-based; details: MDA-MB-231, 48 h
Procedure, shortened: (§1)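 Cells seeded at 1.0 × 10^4 to 3.5 × 10^4 per well and incubated 24 h at 37 °C under 5% CO2. Exposed to a range of compound concentrations for 48 h, washed, then given MTT for 2 h and lysed. Absorbance read at 560 nm 45 min after lysis; IC50 from probit analysis. Cycloheximide as positive control.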

HT-29 = assay: Cytotoxicity against human HT-29 cells after 48 hrs by MTT assay; type: functional, cell-based; details: HT-29, 48 h; procedure, shortened: as §1
NIH3T3 = assay: Cytotoxicity against mouse NIH/3T3 cells after 48 hrs by MTT assay; type: functional, cell-based; details: NIH3T3, 48 h; procedure, shortened: as §1
AGS [1] = assay: Induction of apoptosis in human AGS cells assessed as early apoptosis level at 15 ug/mL after 24 hrs by Annexin V-FITC apoptosis assay; type: functional
Procedure, shortened: (§2)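 Cells plated at 40 × 10^4 per well, grown 24 h at 37 C in 5% CO2, then exposed to compound at 15 μg/mL for the stated time. Harvested by rapid trypsinisation, pelleted, resuspended in binding buffer (0.1 M Hepes/NaOH, 1.4 M NaCl, 25 mM CaCl2). Stained with FITC-annexin V and PI for 15 min, dark, room temperature. Flow cytometry within 1 h; early apoptosis scored as AV+/PI−. Untreated cells as negative control, cycloheximide 150 μg/mL as positive control.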

AGS [2] = assay: Induction of apoptosis in human AGS cells assessed as early apoptosis level at 15 ug/mL after 48 hrs by Annexin V-FITC apoptosis assay; type: functional; procedure, shortened: as §2
AGS [3] = assay: Cytotoxicity against human AGS cells after 48 hrs by MTT assay; type: functional, cell-based; procedure, shortened: as §1
MCF7 = assay: Cytotoxicity against human MCF7 cells after 48 hrs by MTT assay; type: functional, cell-based; details: MCF7, 48 h; procedure, shortened: as §1
AGS [4] = assay: Induction of apoptosis in human AGS cells assessed as early apoptosis level at 150 ug/mL after 48 hrs by Annexin V-FITC apoptosis assay; type: functional, cell-based
Procedure, shortened: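 AGS cells seeded at 40 × 10^4 per well and incubated 24 h at 37 °C under 5% CO2. Treated 24 and 48 h with test compound at 15 μg/mL, or cycloheximide at 150 μg/mL as positive control; untreated cells as negative control. Trypsinized, pelleted, then resuspended in binding buffer (0.1 M Hepes/NaOH, 1.4 M NaCl, 25 mM CaCl2). Stained with FITC-annexin V plus PI for 15 min, dark, room temperature. Flow cytometry within 1 h; early apoptosis counted as AV+/PI−.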

SMILES | IC50 (MDA-MB-231) [µM] | IC50 (HT-29) [µM] | IC50 (NIH3T3) [µM] | Activity (AGS [1]) [%] | Activity (AGS [2]) [%] | IC50 (AGS [3]) [µM] | IC50 (MCF7) [µM] | Activity (AGS [4])
Cc1cc2c(c(C)c1CCOS(=O)(=O)O)C(=O)[C@@H](C)[C@@H]2O | > 100 | 68.8 | 46.8 | 6.8 | 25.2 | 23.9 | 64.4 | –
C[C@@H]1C[C@@H]([C@H](O)CC2CC(=O)NC(=O)C2)C(=O)[C@@H](C)C1 [CYCLOHEXIMIDE] | 1.2 | 12.8 | 1.1 | – | – | 3.6 | > 100 | Active
